ChEMBL document CHEMBL4219029, “Impact of Target Warhead and Linkage Vector on Inducing Protein Degradation: Comparison of Bromodomain and Extra-Terminal (BET) Degraders Derived from Triazolodiazepine (JQ1) and Tetrahydroquinoline (I-BET726) BET Inhibitor Scaffolds” (J Med Chem, 2018)
Active and inactive are the calls of the source. No cut-off for these calls is given here.

Assays:
[1] = molecular target: Bromodomain-containing protein 4 (Homo sapiens, UniProt O60885); experiment: Binding affinity to N-terminal His6-tagged recombinant human Brd4 BD2 expressed in Escherichia coli BL21 (DE3) assessed as compound binary complex formation by isothermal titration calorimetry-based assay
In short: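 ITC at 25 °C, stirred, in 20 mM Bis-Tris propane, 150 mM NaCl, 1 mM TCEP, pH 7.4, with 0.2% or 3% DMSO depending on scaffold. Bromodomain titrated into PROTAC (20 μM in cell, halved for poorly soluble compounds) over 19 injections. Single-binding-site fit gave n, Kd and ΔH.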

[2] = molecular target: Von Hippel-Lindau disease tumor suppressor/Elongin B/Elongin C (Homo sapiens, UniProt P40337); experiment: Binding affinity to N-terminal His6-tagged recombinant human VHL (54 to 213 residues)/elongin C (17 to 112 residues)/elongin B (1 to 104 residues) expressed in Escherichia coli BL21 (DE3) assessed as compound binary complex formation by isothermal titration calorimetry-based assay
[3] = molecular target: von Hippel-Lindau disease tumor suppressor/Bromodomain-containing protein 4/Elongin-B/Elongin-C (Homo sapiens, UniProt O60885+P40337+Q15369+Q15370); experiment: (§1) Induction of interaction of N-terminal His6-tagged recombinant human VHL (54 to 213 residues)/elongin C (17 to 112 residues)/elongin B (1 to 104 residues) co-expressed in Escherichia coli BL21 (DE3) with recombinant human Brd4 BD2 assessed as VCB/BRD4/compound ternary complex formation by isothermal titration calorimetry-based assay
HL-60 = experiment: Antiproliferative activity against human HL60 cells after 48 hrs by CellTiter-Glo luminescent cell viability assay; assay type: functional, cell-based; details: HL-60, 48 h
In short: (§2)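 Cells in RPMI with 10% FBS, L-glutamine, penicillin and streptomycin at 37 °C, 5% CO2. Seeded at 3 × 10^5 per mL and exposed to a range of compound concentrations or 0.05% DMSO for 48 h. Viability read by CellTiter-Glo luminescence. EC50 from curve fitting; errors reflect fit quality.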

[4] = molecular target: T1, von Hippel-Lindau disease tumor suppressor/Bromodomain-containing protein 4 (Homo sapiens, UniProt O60885+P40337); experiment: Proteolysis targeting chimera activity in human HeLa cells assessed as induction of VCB-mediated delivery of BRD4 short isoform for protein degradation by proteasome by measuring drug level causing 50% cellular protein depletion incubated for 24 hrs by Western blotting method; assay type: cell-based
[5] = molecular target: T1, von Hippel-Lindau disease tumor suppressor/Bromodomain-containing protein 4; experiment: Proteolysis targeting chimera activity in human HeLa cells assessed as induction of VCB-mediated delivery of BRD4 long isoform for protein degradation by proteasome by measuring drug level causing 50% cellular protein depletion incubated for 24 hrs by Western blotting method; assay type: cell-based
MV4-11 = experiment: Antiproliferative activity against human MV4-11 cells after 48 hrs by CellTiter-Glo luminescent cell viability assay; assay type: functional, cell-based; details: MV4-11, 48 h; in short: as §2
[6] = molecular target: T2, von Hippel-Lindau disease tumor suppressor/Bromodomain-containing protein 3/Elongin-B/Elongin-C (Homo sapiens, UniProt Q15059+P40337+Q15370+Q15369); experiment: Proteolysis targeting chimera activity in human HeLa cells assessed as induction of VCB-mediated delivery of BRD3 for protein degradation by proteasome by measuring drug level causing 50% cellular protein depletion incubated for 24 hrs by Western blotting method; assay type: cell-based
[7] = molecular target: von Hippel-Lindau disease tumor suppressor/Bromodomain-containing protein 2/Elongin-B/Elongin-C (Homo sapiens, UniProt P25440+P40337+Q15369+Q15370); experiment: as §1, with “Brd2 BD1” for “Brd4 BD2”, “VCB/BRD2/compound” for “VCB/BRD4/compound”
[8] = molecular target: T2, von Hippel-Lindau disease tumor suppressor/Bromodomain-containing protein 3/Elongin-B/Elongin-C; experiment: Proteolysis targeting chimera activity in human HeLa cells assessed as induction of VCB-mediated delivery of BRD3 for protein degradation by proteasome at 1 to 10 uM incubated for 24 hrs by Western blotting method; assay type: cell-based
In short: (§3)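 HeLa cells seeded at 3 × 10^5 per well and treated the next day for 24 h. Lysed in RIPA buffer with protease inhibitors, Benzonase and 0.5 mM MgCl2, then immunoblotted. Bands normalized to β-actin and quantified against DMSO control. Dmax is the largest depletion across concentrations. Two biological replicates.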

[9] = molecular target: T1, von Hippel-Lindau disease tumor suppressor/Bromodomain-containing protein 4; experiment: Proteolysis targeting chimera activity in human HeLa cells assessed as induction of VCB-mediated delivery of BRD4 long isoform for protein degradation by proteasome at 1 to 10 uM incubated for 6 hrs by Western blotting method; assay type: cell-based
In short: (§4)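 HeLa cells seeded at 3 × 10^5 per well and treated the next day for 6 h. RIPA lysates (protease inhibitors, Benzonase, 0.5 mM MgCl2) immunoblotted. Band intensities normalized to β-actin and expressed relative to DMSO vehicle.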

[10] = molecular target: T1, von Hippel-Lindau disease tumor suppressor/Bromodomain-containing protein 4; experiment: Proteolysis targeting chimera activity in human HeLa cells assessed as induction of VCB-mediated delivery of BRD4 short isoform for protein degradation by proteasome at 1 to 10 uM incubated for 24 hrs by Western blotting method; assay type: cell-based; in short: as §3
[11] = molecular target: T1, von Hippel-Lindau disease tumor suppressor/Bromodomain-containing protein 4; experiment: Proteolysis targeting chimera activity in human HeLa cells assessed as induction of VCB-mediated delivery of BRD4 long isoform for protein degradation by proteasome at 1 to 10 uM incubated for 24 hrs by Western blotting method; assay type: cell-based; in short: as §3
[12] = molecular target: T3, von Hippel-Lindau disease tumor suppressor/Bromodomain-containing protein 2/Elongin-B/Elongin-C (Homo sapiens) (UniProt P25440+P40337+Q15370+Q15369); experiment: Proteolysis targeting chimera activity in human HeLa cells assessed as induction of VCB-mediated delivery of BRD2 for protein degradation by proteasome at 1 to 10 uM incubated for 24 hrs by Western blotting method; assay type: cell-based; in short: as §3
[13] = molecular target: T1, von Hippel-Lindau disease tumor suppressor/Bromodomain-containing protein 4; experiment: Proteolysis targeting chimera activity in human HeLa cells assessed as induction of VCB-mediated delivery of BRD4 short isoform for protein degradation by proteasome at 1 to 10 uM incubated for 6 hrs by Western blotting method; assay type: cell-based; in short: as §4
[14] = molecular target: T2, von Hippel-Lindau disease tumor suppressor/Bromodomain-containing protein 3/Elongin-B/Elongin-C; experiment: Proteolysis targeting chimera activity in human HeLa cells assessed as induction of VCB-mediated delivery of BRD3 for protein degradation by proteasome at 1 to 10 uM incubated for 6 hrs by Western blotting method; assay type: cell-based; in short: as §4
[15] = molecular target: T3, von Hippel-Lindau disease tumor suppressor/Bromodomain-containing protein 2/Elongin-B/Elongin-C (Homo sapiens); experiment: Proteolysis targeting chimera activity in human HeLa cells assessed as induction of VCB-mediated delivery of BRD2 for protein degradation by proteasome at 1 to 10 uM incubated for 6 hrs by Western blotting method; assay type: cell-based; in short: as §4

| EC50 (HL-60) [nM] | pDC50 [4] | Structure (SMILES) | Kd [1] [nM] | Kd [3] [nM] | Emax (HL-60) [%] | EC50 (MV4-11) [nM] | Emax (MV4-11) [%] | further results |
| --- | --- | --- | --- | --- | --- | --- | --- | --- |
| – | – | Cc1sc2c(c1C)C(c1ccc(Cl)cc1)=N[C@@H](CC(=O)Nc1ccc(OCCOCCOCCOCCNc3cccc4c3C(=O)N(C3CCC(=O)NC3=O)C4=O)cc1)c1nnc(C)n1-2 (stereo not given in full) | – | – | 88 | – | – | – |
| – | – | CC(=O)N1c2ccc(-c3ccc(C(=O)O)cc3)cc2[C@H](Nc2ccc(Cl)cc2)C[C@@H]1C | – | – | 82.4 | – | 73.3 | – |
| 1260 | 8.4 | Cc1ncsc1-c1ccc(CNC(=O)[C@@H]2C[C@@H](O)CN2C(=O)[C@@H](NC(=O)COCCOCCOCCOCCNC(=O)C[C@@H]2N=C(c3ccc(Cl)cc3)c3c(sc(C)c3C)-n3c(C)nnc32)C(C)(C)C)cc1 | 27 | 15 | 91.7 | – | 95.2 | – |
| 427 | 8.1 | CC(=O)N1c2ccc(-c3ccc(C(=O)NCCOCCOCCOCCOCC(=O)N[C@H](C(=O)N4C[C@H](O)C[C@H]4C(=O)NCc4ccc(-c5scnc5C)cc4)C(C)(C)C)cc3)cc2[C@H](Nc2ccc(Cl)cc2)C[C@@H]1C | 8 | 183 | 98.3 | 83.2 | 96.4 | Kd [7]: 330 nM; Kd [2]: 109 nM; Activity [8]: inactive; Activity [9]: inactive; Activity [10]: inactive; Activity [4]: Dose-dependent effect; Activity [5]: Dose-dependent effect; pDC50 [5]: 7.5; Activity [11]: inactive; Activity [12]: inactive; Activity [13]: inactive; Activity [14]: inactive; Activity [15]: inactive; Activity [6]: Dose-dependent effect; pDC50 [6]: 7.7 |
| 219 | – | Cc1ncsc1-c1ccc(CNC(=O)[C@@H]2C[C@@H](O)CN2C(=O)[C@@H](NC(=O)COCCOCCOCCNC(=O)C[C@@H]2N=C(c3ccc(Cl)cc3)c3c(sc(C)c3C)-n3c(C)nnc32)C(C)(C)C)cc1 | – | – | 92 | 26.9 | – | – |

| Structure (SMILES) | EC50 (HL-60) [nM] | pDC50 [4] | Kd [1] [nM] | Kd [3] [nM] | Emax (HL-60) [%] | EC50 (MV4-11) [nM] | Emax (MV4-11) [%] | further results |
| --- | --- | --- | --- | --- | --- | --- | --- | --- |
| CC(=O)N1c2ccc(-c3ccc(C(=O)NCCOCCOCC(=O)N[C@H](C(=O)N4C[C@H](O)C[C@H]4C(=O)NCc4ccc(-c5scnc5C)cc4)C(C)(C)C)cc3)cc2[C@H](Nc2ccc(Cl)cc2)C[C@@H]1C | 676 | 6.9 | 3 | 781 | 96.6 | 575 | 88.1 | Kd [2]: 116 nM; pDC50 [5]: 6.7; pDC50 [6]: 6.8 |
| Cc1ncsc1-c1ccc(CNC(=O)[C@@H]2C[C@@H](O)CN2C(=O)[C@@H](NC(=O)COCCOCCNC(=O)C[C@@H]2N=C(c3ccc(Cl)cc3)c3c(sc(C)c3C)-n3c(C)nnc32)C(C)(C)C)cc1 | 1450 | – | 17 | 26 | 91.4 | 178 | 91.4 | – |
